Reference: ChEMBL document CHEMBL4622886, “Leucinostatins from Ophiocordyceps spp. and Purpureocillium spp. Demonstrate Selective Antiproliferative Effects in Cells Representing the Luminal Androgen Receptor Subtype of Triple Negative Breast Cancer” (2020)
The source made the active and inactive calls. The calls are words filed in the database; no cut-off is given here. Numbered stars: 1 amine (or outer) side, 2 acyl side, 3 side chain; on linkers, the order of the positions; unused ones are H or OH. Square brackets hold non-standard residues; d marks the D form. Peptide text beside a SMILES is read from it. * marks the point of attachment. X1 = CCC(=O)C[C@@H](O)C[C@@H](C)C[C@H](N[*:1])C(=O)[*:2]; X4 = CCCC[C@@H](O)C[C@@H](C)C[C@H](N[*:1])C(=O)[*:2]; X2 = CCC(=O)/C=C/C[C@@H](C)C[C@H](N[*:1])C(=O)[*:2]; X3 = CCC(=O)CCC[C@@H](C)C[C@H](N[*:1])C(=O)[*:2]; Hexenoyl(2E,4S-Me) = CC[C@H](C)/C=C/C(=O)*; Leu(3R-OH) = CC(C)[C@@H](O)[C@H](N)C(=O)O; NH((S)CH(Me)CH2NMe2) = C[C@@H](CN(C)C)N*; Pro(4S-Me) = C[C@@H]1CN[C@H](C(=O)O)C1; NH((S)CH(CH3)CH2NHMe) = CNC[C@H](C)N*; Aib = CC(C)(N)C(=O)O; βAla = NCCC(=O)O

What was measured:
MDA-MB-453 [1] = assay: Antiproliferative activity against human MDA-MB-453 cells at 1 to 100 nM incubated for 48 hrs by sulforhodamine B assay; format: functional, cell-based
Summary of the method: (§1)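 IMEM with 5% FBS and 0.3% gentamicin; cells used within 4 months of thaw. After seeding at set densities and adhering, cells got compound or DMSO vehicle for 48 h, then were fixed and SRB-stained, with A560 read. GI50 (50% proliferation inhibition vs vehicle) came from non-linear regression of concentration-response curves; three independent experiments, each in triplicate.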

SUM185PE [2] = assay: Antiproliferative activity against human SUM185PE cells at 1 to 100 nM incubated for 48 hrs by sulforhodamine B assay; format: functional, cell-based; summary of the method: as §1
HCC1937 [3] = assay: Antiproliferative activity against human HCC1937 cells up to 100 nM incubated for 48 hrs by sulforhodamine B assay; format: functional, cell-based
Summary of the method: (§2)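 Cells (RPMI-1640 with 5% FBS, 0.5% gentamicin; used within 4 months of thaw) were seeded at set densities, allowed to adhere, then treated 48 h with compound or DMSO vehicle. Cells were fixed and SRB-stained, with absorbance read at 560 nm. GI50 vs vehicle was taken by non-linear regression; three independent experiments, each in triplicate.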

HCC1806 [4] = assay: Antiproliferative activity against human HCC1806 cells up to 100 nM incubated for 48 hrs by sulforhodamine B assay; format: functional, cell-based; summary of the method: as §2
BT-549 [5] = assay: Antiproliferative activity against human BT549 cells up to 100 nM incubated for 48 hrs by sulforhodamine B assay; format: functional, cell-based; summary of the method: as §2
MDA-MB-231 [6] = assay: Antiproliferative activity against human MDA-MB-231 cells up to 100 nM incubated for 48 hrs by sulforhodamine B assay; format: functional, cell-based; summary of the method: as §1
HCC1937 [7] = assay: Antiproliferative activity against human HCC1937 cells at >1 uM incubated for 48 hrs by sulforhodamine B assay; format: functional, cell-based; summary of the method: as §2
MDA-MB-231 [8] = assay: Antiproliferative activity against human MDA-MB-231 cells incubated for 48 hrs by sulforhodamine B assay; format: functional; settings: MDA-MB-231, 48 h; summary of the method: as §1
MDA-MB-453 [9] = assay: Antiproliferative activity against human MDA-MB-453 cells at > 1 uM incubated for 48 hrs by sulforhodamine B assay; format: functional, cell-based; summary of the method: as §1
HCC1806 [10] = assay: Antiproliferative activity against human HCC1806 cells at >1 uM incubated for 48 hrs by sulforhodamine B assay; format: functional, cell-based; summary of the method: as §2
MDA-MB-231 [11] = assay: Antiproliferative activity against human MDA-MB-231 cells at > 1 uM incubated for 48 hrs by sulforhodamine B assay; format: functional, cell-based; summary of the method: as §1
BT-549 [12] = assay: Antiproliferative activity against human BT549 cells at >1 uM incubated for 48 hrs by sulforhodamine B assay; format: functional, cell-based; summary of the method: as §2
MDA-MB-453 [13] = assay: Antiproliferative activity against human MDA-MB-453 cells incubated for 48 hrs by sulforhodamine B assay; format: functional; settings: MDA-MB-453, 48 h; summary of the method: as §1
SUM185PE [14] = assay: Antiproliferative activity against human SUM185PE cells incubated for 48 hrs by sulforhodamine B assay; format: functional; summary of the method: as §1

Row | GI50 (MDA-MB-453 [13]) | Structure (SMILES) | Activity (MDA-MB-453 [1]) | Activity (SUM185PE [2]) | Activity (HCC1937 [3]) | Activity (HCC1806 [4]) | Activity (BT-549 [5]) | Activity (MDA-MB-231 [6]) | Activity (HCC1937 [7]) | GI50 (MDA-MB-231 [8]) | Activity (MDA-MB-453 [9]) | Activity (HCC1806 [10]) | Activity (MDA-MB-231 [11]) | Activity (BT-549 [12]) | GI50 (SUM185PE [14])
1 |  | CCC(=O)CCC[C@@H](C)C[C@H](NC(=O)[C@@H]1C[C@H](C)CN1C(=O)/C=C/[C@@H](C)CC)C(=O)N[C@H](C(=O)NC(C)(C)C(=O)N[C@@H](CC(C)C)C(=O)N[C@@H](CC(C)C)C(=O)NC(C)(C)C(=O)NC(C)(C)C(=O)NCCC(=O)N[C@@H](C)CNC)[C@H](O)C(C)C ({Hexenoyl(2E,4S-Me)}-[Pro(4S-Me)][X3][Leu(3R-OH)][Aib]LL[Aib][Aib][βAla]-{NH((S)CH(CH3)CH2NHMe)}) | Active | Active | inactive | inactive | inactive | inactive | Active | > 100 nM | Active | Active | Active | Active | 
2 |  | CCC(=O)C[C@@H](O)C[C@@H](C)C[C@H](NC(=O)[C@@H]1C[C@H](C)CN1C(=O)/C=C/[C@@H](C)CC)C(=O)N[C@H](C(=O)NC(C)(C)C(=O)N[C@@H](CC(C)C)C(=O)N[C@@H](CC(C)C)C(=O)NC(C)(C)C(=O)NC(C)(C)C(=O)NCCC(=O)N[C@@H](C)CN(C)C)[C@H](O)C(C)C ({Hexenoyl(2E,4S-Me)}-[Pro(4S-Me)][X1][Leu(3R-OH)][Aib]LL[Aib][Aib][βAla]-{NH((S)CH(Me)CH2NMe2)}) | Active | Active | inactive | inactive | inactive | inactive | Active |  | Active | Active | Active | Active | 
3 | 7.9 nM | CCC(=O)/C=C/C[C@@H](C)C[C@H](NC(=O)[C@@H]1C[C@H](C)CN1C(=O)/C=C/[C@@H](C)CC)C(=O)N[C@H](C(=O)NC(C)(C)C(=O)N[C@@H](CC(C)C)C(=O)N[C@@H](CC(C)C)C(=O)NC(C)(C)C(=O)NC(C)(C)C(=O)NCCC(=O)N[C@@H](C)CN(C)C)[C@H](O)C(C)C ({Hexenoyl(2E,4S-Me)}-[Pro(4S-Me)][X2][Leu(3R-OH)][Aib]LL[Aib][Aib][βAla]-{NH((S)CH(Me)CH2NMe2)}) | Active | Active | inactive | inactive | inactive | inactive | Active | > 100 nM | Active | Active | Active | Active | 4.4 nM
4 |  | CCCC[C@@H](O)C[C@@H](C)C[C@H](NC(=O)[C@@H]1C[C@H](C)CN1C(=O)/C=C/[C@@H](C)CC)C(=O)N[C@H](C(=O)NC(C)(C)C(=O)N[C@@H](CC(C)C)C(=O)N[C@@H](CC(C)C)C(=O)NC(C)(C)C(=O)NC(C)(C)C(=O)NCCC(=O)N[C@@H](C)CNC)[C@H](O)C(C)C ({Hexenoyl(2E,4S-Me)}-[Pro(4S-Me)][X4][Leu(3R-OH)][Aib]LL[Aib][Aib][βAla]-{NH((S)CH(CH3)CH2NHMe)}) | Active | Active | inactive | inactive | inactive | inactive | Active | > 100 nM | Active | Active | Active | Active | 
5 |  | CCCC[C@@H](O)C[C@@H](C)C[C@H](NC(=O)[C@@H]1C[C@H](C)CN1C(=O)/C=C/[C@@H](C)CC)C(=O)N[C@H](C(=O)NC(C)(C)C(=O)N[C@@H](CC(C)C)C(=O)N[C@@H](CC(C)C)C(=O)NC(C)(C)C(=O)NC(C)(C)C(=O)NCCC(=O)N[C@@H](C)CN(C)C)[C@H](O)C(C)C ({Hexenoyl(2E,4S-Me)}-[Pro(4S-Me)][X4][Leu(3R-OH)][Aib]LL[Aib][Aib][βAla]-{NH((S)CH(Me)CH2NMe2)}) | Active | Active | inactive | inactive | inactive | inactive | Active | > 100 nM | Active | Active | Active | Active | 
6 |  | CCC(=O)CCC[C@@H](C)C[C@H](NC(=O)[C@@H]1C[C@H](C)CN1C(=O)/C=C/[C@@H](C)CC)C(=O)N[C@H](C(=O)NC(C)(C)C(=O)N[C@@H](CC(C)C)C(=O)N[C@@H](CC(C)C)C(=O)NC(C)(C)C(=O)NC(C)(C)C(=O)NCCC(=O)N[C@@H](C)CN(C)C)[C@H](O)C(C)C ({Hexenoyl(2E,4S-Me)}-[Pro(4S-Me)][X3][Leu(3R-OH)][Aib]LL[Aib][Aib][βAla]-{NH((S)CH(Me)CH2NMe2)}) | Active | Active | inactive | inactive | inactive | inactive | Active | > 100 nM | Active | Active | Active | Active | 
7 | 2.3 nM | CC[C@H](C)/C=C/C(=O)N1C[C@@H](C)C[C@H]1C(=O)N[C@@H](CC(C)C)C(=O)N[C@H](C(=O)NC(C)(C)C(=O)N[C@@H](CC(C)C)C(=O)N[C@@H](CC(C)C)C(=O)NC(C)(C)C(=O)NC(C)(C)C(=O)NCCC(=O)N[C@@H](C)CN(C)C)[C@H](O)C(C)C ({Hexenoyl(2E,4S-Me)}-[Pro(4S-Me)]L[Leu(3R-OH)][Aib]LL[Aib][Aib][βAla]-{NH((S)CH(Me)CH2NMe2)}) | Active | Active | inactive | inactive | inactive | inactive | Active | > 100 nM | Active | Active | Active | Active | 1.4 nM

Row | Structure (SMILES) | GI50 (MDA-MB-453 [13]) | Activity (MDA-MB-453 [1]) | Activity (SUM185PE [2]) | Activity (HCC1937 [3]) | Activity (HCC1806 [4]) | Activity (BT-549 [5]) | Activity (MDA-MB-231 [6]) | Activity (HCC1937 [7]) | GI50 (MDA-MB-231 [8]) | Activity (MDA-MB-453 [9]) | Activity (HCC1806 [10]) | Activity (MDA-MB-231 [11]) | Activity (BT-549 [12]) | GI50 (SUM185PE [14])
8 | CC[C@H](C)/C=C/C(=O)N1C[C@@H](C)C[C@H]1C(=O)N[C@@H](CC(C)C)C(=O)N[C@H](C(=O)NC(C)(C)C(=O)N[C@@H](CC(C)C)C(=O)N[C@@H](CC(C)C)C(=O)NC(C)(C)C(=O)NC(C)(C)C(=O)NCCC(=O)N[C@@H](C)CNC)[C@H](O)C(C)C ({Hexenoyl(2E,4S-Me)}-[Pro(4S-Me)]L[Leu(3R-OH)][Aib]LL[Aib][Aib][βAla]-{NH((S)CH(CH3)CH2NHMe)}) | 2.6 nM | Active | Active | inactive | inactive | inactive | inactive | Active | > 100 nM | Active | Active | Active | Active | 2 nM
